Screening results deposited in PubChem by Broad Institute.
KDM4C inh: inhibitors of GASC-1 (KDM4C) histone demethylase, primary screen, biochemical, single concentration HTS; Lysine-specific demethylase 4C (Homo sapiens), Q9H3R0; GST-KDM4C 2-372, H3K9me3 peptide, LANCE TR-FRET; inhibition, % at 12.5 µM; 0.15% of 96,000 active; AID 720574, 2013;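 active = mean replicate inhibition above about 25%, with at least 55% of replicates also reaching it, limit read from the data, passing the limit was not always enough; inconclusive = only one of those two conditions met; inactive = neither condition met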
Target sequence (Q9H3R0 2-372 limits assumed): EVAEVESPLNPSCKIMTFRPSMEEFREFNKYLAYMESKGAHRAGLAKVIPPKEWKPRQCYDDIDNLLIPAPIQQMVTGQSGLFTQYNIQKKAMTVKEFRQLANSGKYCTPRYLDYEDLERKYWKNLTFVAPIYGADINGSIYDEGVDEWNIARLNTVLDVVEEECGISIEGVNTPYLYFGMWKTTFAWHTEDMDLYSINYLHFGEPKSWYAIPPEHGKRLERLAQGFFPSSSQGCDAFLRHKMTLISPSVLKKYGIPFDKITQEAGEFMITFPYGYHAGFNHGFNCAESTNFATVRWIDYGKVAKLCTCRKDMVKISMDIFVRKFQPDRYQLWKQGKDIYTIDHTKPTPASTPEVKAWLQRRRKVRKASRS
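Assay system: GST-GASC-1 enzyme fragment 2-372 | Amount: 10 nM enzyme | Medium: HEPES buffer, pH 7.5, plus ascorbate | Reagent: H3K9me3 peptide substrate, Fe(II), 2-oxoglutarate | Doses: Single-point compound screen | Incubation: 30 min demethylation and 1 h detection at room temperature | Measured by: LANCE TR-FRET, excitation 340 nm, emissions 618 and 671 nm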
T cruzi growth-1: T. cruzi intracellular proliferation inhibitors, primary screen, cell-based, beta-gal Tulahuen parasites, NIH3T3 host, luminescence; T. cruzi beta-gal in NIH3T3, GalScreen luminescence, 90 h; inhibition, % at 8.34 µM; 5.9% of 77,000 active;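 active = mean inhibition above about 93%, with at least 55% of replicates each passing it, limit read from the data, passing the limit was not always enough; inconclusive = only one of those two conditions holds; inactive = neither condition holds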
IDH1 R132H inh: inhibitors of IDH1 R132H reductase, primary screen, biochemical, plate reader, single point; Isocitrate dehydrogenase [NADP] cytoplasmic (Homo sapiens), O75874; diaphorase/resazurin fluorescence, 60 min; 0.18% of 70,000 active; inhibition, % at 10 µM; in the data active = inhibition above about 34%; inconclusive = no clear call, values can overlap the other calls; inactive = below about 11%
T cruzi growth-2: T. cruzi intracellular proliferation inhibitors, confirmation, cell-based, NIH3T3 host, beta-gal parasite, luminescence, cherry-pick; shares compounds with T cruzi growth-1; T. cruzi beta-gal in NIH3T3, GalScreen luminescence, 90 h; inhibition, % at 8.35 µM; 72% of 5,600 active;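 active = mean replicate inhibition above about 95% and at least 55% of replicates individually reaching it, limit read from the data; inconclusive = only one of the two criteria is met; inactive = neither criterion is met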
T cruzi growth-3: inhibitors of intracellular T. cruzi replication, confirmation, NIH3T3 host cells, beta-gal parasites, cherry-pick, set 2. AID 651740, 2012. inhibition, % at 2.09 µM. T. cruzi beta-gal in NIH3T3, GalScreen luminescence, 90 h. 21% of 5,600 active. shares compounds with T cruzi growth-1;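 active = mean inhibition above about 95%, with at least 55% of replicates also reaching it, limit read from the data; inconclusive = meets just one of the two conditions; inactive = meets neither condition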
NIH3T3 tox: cytotoxicity in mouse NIH/3T3 fibroblasts, confirmation, cytotoxicity control for T. cruzi proliferation inhibitor project, cell-based, cherry-pick, single point | AID 651742, 2012 | cytotoxicity (signal decrease), % at 8.35 µM | NIH/3T3 viability, CellTiter-Glo ATP luminescence, 90 h | 14% of 5,600 active | shares compounds with T cruzi growth-1;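 active = mean signal decrease across replicates above about 35% based on untreated-well scatter, with enough replicates individually passing, limit read from the data; inconclusive = no rule stated though some were filed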
NIH3T3 tox 2: NIH/3T3 fibroblast cytotoxicity, confirmation, cytotoxicity control, cell-based, cherry-pick, single point, set 2; shares compounds with T cruzi growth-1; NIH/3T3 viability, CellTiter-Glo ATP luminescence, 90 h; inhibition, % at 24.9 µM; 56% of 5,600 active;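 active = mean loss of cell viability signal at or above a set limit, and enough replicates individually reaching it; inconclusive = meets only the mean limit or only the replicate share; inactive = meets neither condition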
A number is an active result; n = inactive; u = inconclusive; x = no result shown; + = active, no number. Shown is part of a subset that was picked to be rich in hits.

SMILES | KDM4C inh | T cruzi growth-1 | IDH1 R132H inh | T cruzi growth-2 | T cruzi growth-3 | NIH3T3 tox | NIH3T3 tox 2
C[C@@H]1CN([C@H](C)CO)C(=O)c2cccc(NC(=O)Nc3ccc(F)cc3)c2O[C@@H]1CN(C)Cc1ccc(-c2ccccc2)cc1 | n | u | x | 105 | n | n | 71
C[C@@H]1CN([C@@H](C)CO)C(=O)c2cc(NS(=O)(=O)c3ccccc3)ccc2O[C@@H](C)CCCCO[C@H]1CN(C)S(=O)(=O)c1ccccc1 | n | n | x | x | x | x | x
O=C(N/N=C/Cc1ccccc1)c1ccccn1 | x | x | n | x | x | x | x
CC(C)NC(=O)Nc1ccc2c(c1)CC(=O)N([C@@H](C)CO)C[C@@H](C)[C@H](CN(C)Cc1ccc(Oc3ccccc3)cc1)O2 | n | 101 | n | 107 | n | n | 104
CCCC#Cc1ccc2c(c1)O[C@@H](CN(C)Cc1ccncc1)[C@H](C)CN([C@H](C)CO)S2(=O)=O | n | 117 | n | 98 | 102 | 72 | 105
Cc1cccc(NC(=O)C2CC(=O)n3c(nc4ccccc43)N2)c1 (centres undefined) | x | x | n | x | x | x | x
C[C@@H]1CN([C@@H](C)CO)S(=O)(=O)c2ccc(C#CCN(C)C)cc2O[C@H]1CN(C)Cc1ccccn1 | n | u | n | x | x | x | x
C[C@H](CO)N1C[C@H](C)[C@@H](CN(C)Cc2ccccc2)Oc2cc(Br)ccc2S1(=O)=O | n | n | n | x | x | x | x
OCCSc1nnc(-c2ccccc2O)n1-c1ccccc1 | x | x | n | x | x | x | x
CC(=O)Nc1ccc(NC(=O)Cn2cc([N+](=O)[O-])cn2)cc1 | x | x | n | x | x | x | x
CN(C)CC(=O)N1[C@@H]2c3ccc(-c4ccccc4)c(=O)n3C[C@@H]2[C@@H](CO)[C@@H]1C(=O)NC1CCC1 | n | + | x | n | n | n | n
C[C@H](CO)N1C[C@H](C)[C@H](CN(C)S(=O)(=O)c2cn(C)cn2)Oc2cc(C#Cc3cccc(F)c3)ccc2S1(=O)=O | n | n | n | x | x | x | x
Cc1cc(-c2ccccc2)nc(SCC(=O)Nc2ccccc2C#N)n1 | x | x | n | x | x | x | x
CCOC(=O)c1ccc(NC(=O)CN2c3cccc4cccc(c34)S2(=O)=O)cc1 | x | x | n | x | x | x | x
O=C(C[C@H]1CC[C@@H]2[C@H](COC[C@@H](O)CN2S(=O)(=O)c2ccc(Cl)cc2)O1)NCc1ccc(Cl)c(Cl)c1 | n | 97.2 | x | 104.2 | n | n | 62.2
Cc1ccc(S(=O)(=O)N(C)C[C@@H]2OCCCC[C@@H](C)Oc3ccc(NC(=O)c4ccccc4)cc3C(=O)N([C@@H](C)CO)C[C@H]2C)cc1 | n | 100 | n | 108 | n | n | 31
C[C@H]1CCCCO[C@H](CN(C)C(=O)Nc2cccc3ccccc23)[C@@H](C)CN([C@@H](C)CO)C(=O)c2cc(NS(=O)(=O)c3ccccc3)ccc2O1 | n | x | x | x | x | x | x
O=S(=O)(Cc1ccccc1)N1CCCCN2[C@H](C1)[C@@H](c1ccc(-c3ccc(F)cc3)cc1)[C@@H]2CO | n | n | x | x | x | x | x
Cc1cccc(S(=O)(=O)N2CC[C@@H]3[C@@H](CO)N(C)c4ccc(Br)cc4[C@@H]32)c1 | n | n | x | x | x | x | x
O=C(C1CCC1)N1CCCCN2[C@H](C1)[C@H](c1ccc(C#CC3(O)CCCC3)cc1)[C@@H]2CO | n | n | x | x | x | x | x
CC(C)NC(=O)N(C)C[C@@H]1Oc2cc(-c3ccncc3)ccc2S(=O)(=O)N([C@@H](C)CO)C[C@@H]1C | n | 102.7 | n | n | n | n | n
Cc1ccccc1-c1ccc([C@@H]2[C@H]3CN(C(=O)Nc4ccccc4)CCCCN3[C@H]2CO)cc1 | n | 104 | x | 104 | n | n | 105
Cc1ccc(S(=O)(=O)N(C)C[C@H]2OCCCC[C@@H](C)Oc3ccc(NS(=O)(=O)c4ccccc4)cc3C(=O)N([C@H](C)CO)C[C@H]2C)cc1 | n | u | x | 101 | n | n | n
O=C(C[C@@H]1C[C@H]2c3cc(NC(=O)NC4CCCC4)ccc3O[C@H]2[C@@H](CO)O1)NCc1ccc(Cl)cc1 | n | n | n | x | x | x | x
Cc1ccccc1-c1ccc2c(c1)O[C@H](CN(C)Cc1ccncc1)[C@H](C)CN([C@H](C)CO)S2(=O)=O | n | n | n | x | x | x | x
SMILES | KDM4C inh | T cruzi growth-1 | IDH1 R132H inh | T cruzi growth-2 | T cruzi growth-3 | NIH3T3 tox | NIH3T3 tox 2
C[C@@H]1CN([C@@H](C)CO)C(=O)c2cc(NC(=O)Nc3ccc(C(F)(F)F)cc3)ccc2O[C@@H](C)CCCCO[C@@H]1CN(C)Cc1ccc2c(c1)OCO2 | n | 123 | n | 98 | 113 | n | n
COc1cccc(NC(=O)N(C)C[C@@H]2Oc3cc(-c4ccccc4F)ccc3S(=O)(=O)N([C@@H](C)CO)C[C@H]2C)c1 | n | n | n | x | x | x | x
C[C@@H]1CN([C@H](C)CO)C(=O)c2cc(NC(=O)Nc3cccc4ccccc34)ccc2O[C@@H](C)CCCCO[C@@H]1CN(C)Cc1ccc(C(=O)O)cc1 | n | n | x | x | x | x | x
C[C@@H]1CN([C@@H](C)CO)C(=O)c2cccc(N(C)C)c2O[C@H]1CN(C)Cc1ccc(C(F)(F)F)cc1 | n | n | n | x | x | x | x
CC(C)CC#Cc1ccc2c(c1)O[C@H](CN(C)C(=O)c1cccc(F)c1)[C@@H](C)CN([C@H](C)CO)S2(=O)=O | n | 120 | n | 109 | n | n | 105
COC(=O)C[C@H]1CC[C@@H]2[C@H](COc3ccc(NS(=O)(=O)c4cccc(F)c4)cc3C(=O)N2C)O1 | n | 105.1 | x | n | n | n | n
Cc1ccc(S(=O)(=O)NCC(=O)Nc2ccc(C(N)=O)cc2)cc1 | x | x | n | x | x | x | x
Cc1ccc(-c2ccc3c(c2)O[C@H](CN(C)Cc2ccc(C(=O)O)cc2)[C@H](C)CN([C@H](C)CO)S3(=O)=O)cc1 | n | n | n | x | x | x | x
CC1CCC2(C(=O)OC3OC(CO)C(O)C(O)C3O)CCC3(C(=O)O)C(=CCC4C5(C)CCC(O)C(C)(C)C5CCC43C)C2C1C (centres undefined) | x | x | n | x | x | x | x
C[C@H]1CN([C@@H](C)CO)C(=O)c2cccc(NC(=O)CCCCCC(=O)Nc3ccccc3N)c2O[C@H]1CN(C)S(=O)(=O)c1ccc(F)cc1 | n | x | x | x | x | x | x
O=S(=O)(NCC[C@@H]1CC[C@H](NS(=O)(=O)c2cccc(Cl)c2)[C@H](CO)O1)c1cccc(F)c1 | n | n | n | x | x | x | x
C[C@H](CO)N1C[C@H](C)[C@@H](CN(C)C(=O)Cc2ccncc2)Oc2cc(C#CC3CCCC3)ccc2S1(=O)=O | n | 121.9 | x | 107.5 | n | n | u
